These results are taken from PubChem BioAssay AID504654 (Molecular Libraries Program, Specialized Chemistry Center, …, 2011).

In general, IC50 refers to the point on the concentration scale where inhibition reaches its midpoint.

Active and inactive are the calls of the source.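 Rule for the calls: active = IC50 of at least 20 µM; inactive = IC50 below 20 µM.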

This experiment addresses HeLa ODD-luciferase turnover, degradation rate luminescence. Briefly: p97-independent proteasomal reporter degradation blockers – cell-based, HeLa, luminescence, counter-screen for p97 inhibitor project, SAR follow-up (AID 504654). In outline: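 Assay system: Human HeLa line with stable ODD-luciferase reporter | Detection: Luminescence after luciferin substrate addition | Read-out: IC50 from Langmuir fit of percent remaining degradation rate | Reagent: MG132 4 µM proteasome block before chase, then washed out | Times: 1 h MG132 block, 70/90/120/150 min chase | Control set: DMSO wells as reference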
Background: A counterscreen serves to expose hits that act by an unwanted route or on another target.
With `COc1cccc2c(NCc3ccccc3)nc(-n3c(=O)oc4ccccc43)nc12`, the IC50 is over 20 µM. Take `Cc1ccc(CNc2nc(NCc3ccccc3)c3ccccc3n2)cc1`: the IC50 result was “inactive”. The value for `Brc1cccc(CNc2nc(NCc3ccccc3)c3ccccc3n2)c1` was “inactive”; that for `COc1cccc2c(NCc3ccccc3)nc(Nc3nc4ccccc4n3C)nc12` was “inactive”. The value for `COc1cccc2c(NCc3ccccc3)nc(Nc3cccc(Cl)c3)nc12` was “inactive”. The value for `COc1cccc2c(NCc3ccccc3)nc(NCc3ccccc3)nc12` was “inactive”. As to `Fc1cccc(CNc2nc(NCc3ccccc3)c3ccccc3n2)c1`, the IC50 entry is “inactive”.

In the case of `FC(F)(F)c1ccc(CNc2nc(NCc3ccccc3)c3ccccc3n2)cc1`, the IC50 result is “inactive”. For `c1ccc(CNc2nc(N3CCOc4ccccc43)nc3ccsc23)cc1`, the IC50 result is “inactive”. The value for `COc1cccc2c(NCc3ccccc3)nc(NCc3cccs3)nc12` was “inactive”.
